Measured values reported in ChEMBL document CHEMBL4396878, “Mechanisms of Specific versus Nonspecific Interactions of Aggregation-Prone Inhibitors and Attenuators” (J Med Chem, 2019).
The source made the active and inactive calls. The calls are words filed in the database; no cut-off is given here.

How the values were obtained:
[1] = Aggregation property of the compound assessed as change in peak intensity by measuring concentration at which peak intensities deviated from the linear correlation by 1H-NMR analysis; type: physicochemical
Summary of the method: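 Line widths, chemical shifts and peak intensities tracked; CAC taken as the concentration where intensities deviate from linear dependence, or, for line width, the minimal concentration that increases peak width.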

[2] = Aggregation property of the compound in NMR buffer assessed as diameter of aggregate at 500 uM by dynamic light scattering analysis; type: physicochemical
Summary of the method: (§1)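 Dynamic light scattering in NMR buffer, samples filtered through 0.22 μm and centrifuged 5 min at 13 500 rpm before measurement. Autocorrelation accumulated 150 s at a 173° scattering angle, in replicates of 3–5, with water viscosity used in analysis; intensity or volume size distributions reported.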

[3] = molecular target: T1, Rap guanine nucleotide exchange factor 3 (Homo sapiens) (UniProt O95398); assay: Ratio of apparent Kd for binding affinity to human EPAC1 cAMP binding domain (149 to 318 residues) in presence of human serum albumin to apparent Kd for binding affinity to human EPAC1 cAMP binding domain (149 to 318 residues) in absence of human serum albumin
T1 sequence (whole entry): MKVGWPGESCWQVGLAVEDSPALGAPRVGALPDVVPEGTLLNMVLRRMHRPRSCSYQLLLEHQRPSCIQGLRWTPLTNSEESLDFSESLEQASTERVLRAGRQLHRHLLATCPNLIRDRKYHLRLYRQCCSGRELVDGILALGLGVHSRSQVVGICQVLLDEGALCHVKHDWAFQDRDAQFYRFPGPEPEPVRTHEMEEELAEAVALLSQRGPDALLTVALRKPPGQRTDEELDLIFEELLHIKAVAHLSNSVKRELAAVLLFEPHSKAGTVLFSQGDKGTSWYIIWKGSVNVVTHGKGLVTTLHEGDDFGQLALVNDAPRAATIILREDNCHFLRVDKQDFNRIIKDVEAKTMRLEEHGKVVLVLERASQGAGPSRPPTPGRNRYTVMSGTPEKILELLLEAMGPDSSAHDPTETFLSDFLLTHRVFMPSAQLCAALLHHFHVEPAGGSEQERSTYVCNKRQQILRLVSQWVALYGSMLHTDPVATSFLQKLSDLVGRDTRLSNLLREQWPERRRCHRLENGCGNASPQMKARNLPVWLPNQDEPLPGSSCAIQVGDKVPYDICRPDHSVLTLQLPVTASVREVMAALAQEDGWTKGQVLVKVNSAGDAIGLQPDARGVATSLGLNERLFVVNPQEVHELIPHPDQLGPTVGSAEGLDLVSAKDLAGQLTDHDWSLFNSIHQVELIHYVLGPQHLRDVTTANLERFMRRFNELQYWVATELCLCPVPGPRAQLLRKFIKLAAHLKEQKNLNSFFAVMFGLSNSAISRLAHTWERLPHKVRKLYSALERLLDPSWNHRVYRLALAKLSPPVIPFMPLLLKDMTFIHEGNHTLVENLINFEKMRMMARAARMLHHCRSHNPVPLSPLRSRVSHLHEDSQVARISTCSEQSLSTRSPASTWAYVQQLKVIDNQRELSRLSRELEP

[4] = molecular target: T1, Rap guanine nucleotide exchange factor 3 (Homo sapiens); assay: Binding affinity to human EPAC1 cAMP binding domain (149 to 318 residues) assessed as change in chemical shift at 50 to 250 uM using aggregate form of compound by [15N-1H]HSQC spectroscopic analysis
[5] = molecular target: T1, Rap guanine nucleotide exchange factor 3 (Homo sapiens); assay: Binding affinity to human EPAC1 cAMP binding domain (149 to 318 residues) assessed as increase in peak intensity at 100 uM in presence of human serum albumin by [15N-1H]HSQC spectroscopic analysis relative to control
[6] = molecular target: T2, Rap guanine nucleotide exchange factor 3 (Homo sapiens, UniProt O95398); assay: Inhibition of 8-NBD-cAMP binding to human EPAC1 cAMP binding domain (149 to 318 residues) by fluorescence assay
T2 sequence (O95398 whole entry): T1 sequence (whole entry)

[7] = molecular target: T1, Rap guanine nucleotide exchange factor 3 (Homo sapiens); assay: Binding affinity to human EPAC1 cAMP binding domain (149 to 318 residues) assessed as residue-dependent change in chemical shift at 100 uM using aggregate form of compound by [15N-1H]HSQC spectroscopic analysis
[8] = molecular target: T1, Rap guanine nucleotide exchange factor 3 (Homo sapiens); assay: Binding affinity to human EPAC1 cAMP binding domain (149 to 318 residues) at 200 to 300 uM in presence of triton X-100 using aggregate form of compound by [15N-1H]HSQC spectroscopic analysis
[9] = molecular target: T1, Rap guanine nucleotide exchange factor 3 (Homo sapiens); assay: Binding affinity to human EPAC1 cAMP binding domain (149 to 318 residues) at 400 uM in presence of 0.1% triton X-100 by [15N-1H]HSQC spectroscopic analysis
[10] = Binding affinity to Triton-X 100 assessed as aggregate formation at 1:1 ratio of Triton-X 100 to compound by dynamic light scattering analysis; summary of the method: as §1
Albumin [11] = molecular target: T3, Albumin (Homo sapiens, UniProt P02768); assay: Binding affinity to human serum albumin assessed as inhibition of compound aggregation at 200 to 500 uM by dynamic light scattering analysis; summary of the method: as §1
[12] = Aggregation property of the compound in NMR buffer assessed as micellar morphology at 200 uM by uranyl acetate staining-based transmission electron microscopic analysis; type: physicochemical
[13] = Aggregation property of the compound assessed as change in saturation transfer at 100 uM irradiated at 6.61 ppm by STD NMR spectra analysis; type: physicochemical
Summary of the method: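 STD NMR, saturation by a train of 40 Gaussian pulses of 50 ms each; selective on-resonance irradiation at the stated ppm (TX at 7.48 ppm), off-resonance at 30 ppm, interleaved and subtracted by phase cycling. 32K points, 16 ppm width centred at 4.7 ppm, 256 scans, 16 dummy scans, 0.1 s recycle delay (~15 min); 3 Hz exponential line broadening.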

[14] = Binding affinity to Triton-X 100 assessed as line broadening at 100 to 300 uM by 1H-NMR analysis
[15] = Binding affinity to Triton-X 100 assessed as line broadening at 100 uM by 1H-NMR spectra analysis
[16] = Binding affinity to Triton-X 100 assessed as inter-molecular cross relaxation at 100 uM by NOESY spectra analysis
Summary of the method: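 2D NOESY and ROESY of 100 μM ESI with 0.025% Triton X-100 or 500 μM ESI with 0.05% Triton X-100; 2K × 512 complex points, 12 ppm spectral width centred at 4.7 ppm, intra- and intermolecular cross-peaks mapped.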

[17] = Binding affinity to Triton-X 100 assessed as aggregate formation at 1:2 ratio of Triton-X 100 to compound by dynamic light scattering analysis; summary of the method: as §1
Albumin [18] = molecular target: T3, Albumin; assay: Binding affinity to human serum albumin assessed as inhibition of compound aggregation at 250 uM by surface plasmon resonance analysis
Summary of the method: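 SPR on a nonfunctionalized gold nanoparticle sensor; samples in NMR buffer with DMSO at 1.25%, injected at 33 μL/min alongside matched DMSO controls (with HSA where present, 25 μM), in duplicate. Surface regenerated only after HSA-containing injections.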

[19] = Aggregation property of the compound in NMR buffer assessed as aggregate size at 500 uM by dynamic light scattering analysis; type: physicochemical; summary of the method: as §1

T3 sequence (P02768 whole entry): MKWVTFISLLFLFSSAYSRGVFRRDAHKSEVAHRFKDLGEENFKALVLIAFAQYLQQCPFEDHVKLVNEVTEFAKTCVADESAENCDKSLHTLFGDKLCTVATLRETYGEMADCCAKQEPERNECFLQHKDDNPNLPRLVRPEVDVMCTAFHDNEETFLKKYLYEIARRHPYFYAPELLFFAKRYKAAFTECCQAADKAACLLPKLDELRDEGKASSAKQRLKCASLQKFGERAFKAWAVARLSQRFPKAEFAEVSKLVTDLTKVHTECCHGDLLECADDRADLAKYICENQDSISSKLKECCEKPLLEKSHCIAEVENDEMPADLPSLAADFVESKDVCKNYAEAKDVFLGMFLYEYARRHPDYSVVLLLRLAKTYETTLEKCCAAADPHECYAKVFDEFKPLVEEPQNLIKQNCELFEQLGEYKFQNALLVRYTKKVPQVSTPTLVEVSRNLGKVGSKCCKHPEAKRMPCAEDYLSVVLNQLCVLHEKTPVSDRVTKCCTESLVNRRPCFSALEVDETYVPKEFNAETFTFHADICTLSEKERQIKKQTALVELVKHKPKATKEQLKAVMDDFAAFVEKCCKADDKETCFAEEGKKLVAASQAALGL

Activity [1]: 150 µM
Activity [2]: 250 nm
Activity [3]: inactive
Activity [4]: Active
Activity [5]: 44%
Kd [6]: 20 µM
Activity [7]: Active
Activity [8]: Active
Activity [9]: Active
Activity [10]: inactive
inhibition (INH) (Albumin [11]): Active
Activity [12]: Active
Activity [13]: Not Active
Activity [14]: Active
Activity [15]: Active
Activity [17]: Active
inhibition (INH) (Albumin [18]): Active
Activity [19]: 90 to 600 nm
SMILES: CC(C)(C)c1cc(C(=O)/C(C#N)=N/Nc2cccc(Cl)c2)no1
Activity [16]: Active
